Key:
L1210 [1] = test: Antileukemic activity against mouse L1210 cells allografted in male CDF1 mouse assessed as host mean survival time at 100 mg/kg, ip administered daily for 9 days as Klucel suspension starting 24 hrs after tumor inoculation relative to control; assay type: functional; details: route intraperitoneal
Outline: (§1)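 L1210 leukemia given as an ascitic fluid cell inoculum, ip, to mice of the strain and sex in each line. Test material was given ip for nine daily doses starting 24 h after inoculation, in a Klucel (hydroxypropylcellulose) suspension. Read-out is mean survival time as %T/C versus controls, with >125 taken as significant.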

L1210 [2] = test: Antileukemic activity against mouse L1210 cells allografted in female BDF1 mouse assessed as change in body weight at 50 mg/kg, ip administered daily for 9 days as Klucel suspension starting 24 hrs after tumor inoculation; assay type: functional; details: route intraperitoneal
Outline: (§2)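 Ascitic fluid carrying L1210 cells was inoculated ip. Compound was given ip as a Klucel (hydroxypropylcellulose) suspension in nine daily doses, starting 24 h after inoculation. Body-weight difference (treated minus control) was recorded on day 5. Survival was scored as %T/C of mean survival time.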

Mus musculus [3] = test: Toxicity in male CDF1 mouse allografted with mouse P388 cells assessed as animal survival at 50 mg/kg, ip administered daily for 9 days as Klucel suspension starting 24 hrs after tumor inoculation; assay type: organism-based; design: dose 50 mg/kg, route intraperitoneal; details: in vivo
Outline: (§3)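 P-388 leukemia ascitic fluid inoculated ip. Compound given ip as a suspension in Klucel (hydroxypropylcellulose), once daily for nine doses beginning 24 h post-inoculation. Acute toxicity assessed as toxicity-day survivors per group. Survival was followed up to 30 days, with 30-day survival counted as "cure". Follows NCI screening protocols.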

L1210 [4] = test: Antileukemic activity against mouse L1210 cells allografted in female BDF1 mouse assessed as change in body weight at 12.5 mg/kg, ip administered daily for 9 days as Klucel suspension starting 24 hrs after tumor inoculation; assay type: functional; details: route intraperitoneal; outline: as §2
P388 [5] = test: Antitumor activity against mouse P388 cells allografted in male CDF1 mouse assessed as disease cures by measuring 30-days host survival at 50 mg/kg, ip administered daily for 9 days as Klucel suspension starting 24 hrs after tumor inoculation relative to control; assay type: functional; details: route intraperitoneal
Outline: (§4)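 P388 leukemia given as an ascitic fluid cell inoculum, ip, to mice of the strain and sex in each line. Nine daily ip doses were given in a Klucel (hydroxypropylcellulose) suspension, starting 24 h after inoculation. Read-out is median survival time as %T/C, with >125 taken as significant; a "cure" means 30-day survival.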

Mus musculus [6] = test: Toxicity in male CDF1 mouse allografted with mouse L1210 cells assessed as animal survival at 100 mg/kg, ip administered daily for 9 days as Klucel suspension starting 24 hrs after tumor inoculation measured on fifth day; assay type: organism-based; design: dose 100 mg/kg, route intraperitoneal; details: in vivo
Outline: (§5)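 L1210 leukemia passaged as ascitic fluid and inoculated ip. Test agent given ip as a Klucel (hydroxypropylcellulose) suspension, nine daily doses starting 24 h after tumor inoculation. Acute toxicity read as toxicity-day survivors per group (out of 6), recorded on day 5. Animal weight difference T − C was also recorded. Follows NCI screening protocols.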

Mus musculus [7] = test: Toxicity in male CDF1 mouse allografted with mouse P388 cells assessed as animal survival at 25 mg/kg, ip administered daily for 9 days as Klucel suspension starting 24 hrs after tumor inoculation; assay type: organism-based; design: dose 25 mg/kg, route intraperitoneal; details: in vivo; outline: as §3
Mus musculus [8] = test: Toxicity in male CDF1 mouse allografted with mouse L1210 cells assessed as animal survival at 200 mg/kg, ip administered daily for 9 days as Klucel suspension starting 24 hrs after tumor inoculation measured on fifth day; assay type: organism-based; design: dose 200 mg/kg, route intraperitoneal; details: in vivo; outline: as §5
P388 [9] = test: Antitumor activity against mouse P388 cells allografted in male CDF1 mouse assessed as disease cures by measuring 30-days host survival at 12.5 mg/kg, ip administered daily for 9 days as Klucel suspension starting 24 hrs after tumor inoculation relative to control; assay type: functional; details: route intraperitoneal; outline: as §4
L1210 [10] = test: Antileukemic activity against mouse L1210 cells allografted in male CDF1 mouse assessed as change in body weight at 200 mg/kg, ip administered daily for 9 days as Klucel suspension starting 24 hrs after tumor inoculation; assay type: functional; details: route intraperitoneal; outline: as §2
Mus musculus [11] = test: Toxicity in female BDF1 mouse allografted with mouse L1210 cells assessed as animal survival at 50 mg/kg, ip administered daily for 9 days as Klucel suspension starting 24 hrs after tumor inoculation measured on fifth day; assay type: organism-based; design: dose 50 mg/kg, route intraperitoneal; details: in vivo; outline: as §5
P388 [12] = test: Antitumor activity against mouse P388 cells allografted in male CDF1 mouse assessed as disease cures by measuring 30-days host survival at 25 mg/kg, ip administered daily for 9 days as Klucel suspension starting 24 hrs after tumor inoculation relative to control; assay type: functional; details: route intraperitoneal; outline: as §4
L1210 [13] = test: Antileukemic activity against mouse L1210 cells allografted in male CDF1 mouse assessed as host mean survival time at 200 mg/kg, ip administered daily for 9 days as Klucel suspension starting 24 hrs after tumor inoculation relative to control; assay type: functional; details: route intraperitoneal; outline: as §1
Mus musculus [14] = test: Toxicity in male CDF1 mouse allografted with mouse P388 cells assessed as animal survival at 12.5 mg/kg, ip administered daily for 9 days as Klucel suspension starting 24 hrs after tumor inoculation; assay type: organism-based; design: dose 12.5 mg/kg, route intraperitoneal; details: in vivo; outline: as §3
Mus musculus [15] = test: Toxicity in female BDF1 mouse allografted with mouse L1210 cells assessed as animal survival at 25 mg/kg, ip administered daily for 9 days as Klucel suspension starting 24 hrs after tumor inoculation measured on fifth day; assay type: organism-based; design: dose 25 mg/kg, route intraperitoneal; details: in vivo; outline: as §5
L1210 [16] = test: Antileukemic activity against mouse L1210 cells allografted in female BDF1 mouse assessed as host mean survival time at 12.5 mg/kg, ip administered daily for 9 days as Klucel suspension starting 24 hrs after tumor inoculation relative to control; assay type: functional; details: route intraperitoneal; outline: as §1
L1210 [17] = test: Antileukemic activity against mouse L1210 cells allografted in female BDF1 mouse assessed as change in body weight at 25 mg/kg, ip administered daily for 9 days as Klucel suspension starting 24 hrs after tumor inoculation; assay type: functional; details: route intraperitoneal; outline: as §2
P388 [18] = test: Antitumor activity against mouse P388 cells allografted in male CDF1 mouse assessed as change in body weight at 100 mg/kg, ip administered daily for 9 days as Klucel suspension starting 24 hrs after tumor inoculation; assay type: functional; details: route intraperitoneal
Outline: (§6)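 Ascitic fluid carrying P388 cells was inoculated ip. Compound was given ip in nine daily doses, starting 24 h after inoculation, in Klucel (hydroxypropylcellulose) suspension or in saline with Tween-80. Body-weight difference (treated minus control) was recorded on day 5. Survival was scored as %T/C of median survival time, and 30-day survival counted as cure.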

P388 [19] = test: Antitumor activity against mouse P388 cells allografted in male CDF1 mouse assessed as change in body weight at 12.5 mg/kg, ip administered daily for 9 days as Klucel suspension starting 24 hrs after tumor inoculation; assay type: functional; details: route intraperitoneal; outline: as §6
P388 [20] = test: Antitumor activity against mouse P388 cells allografted in male CDF1 mouse assessed as change in body weight at 25 mg/kg, ip administered daily for 9 days as Klucel suspension starting 24 hrs after tumor inoculation; assay type: functional; details: route intraperitoneal; outline: as §6
[21] = Cytotoxicity against human 9KB cells treated as ethanol solution; assay type: functional; details: read-out: ED50 (the source's name)
Outline: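 Compound applied as an ethanol solution; activity read out as ED50 under the general screening protocol.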

P388 [22] = test: Antitumor activity against mouse P388 cells allografted in male CDF1 mouse assessed as disease cures by measuring 30-days host survival at 100 mg/kg, ip administered daily for 9 days as Klucel suspension starting 24 hrs after tumor inoculation relative to control; assay type: functional; details: route intraperitoneal; outline: as §4
Mus musculus [23] = test: Toxicity in female BDF1 mouse allografted with mouse L1210 cells assessed as animal survival at 12.5 mg/kg, ip administered daily for 9 days as Klucel suspension starting 24 hrs after tumor inoculation measured on fifth day; assay type: organism-based; design: dose 12.5 mg/kg, route intraperitoneal; details: in vivo
Outline: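 Female BDF1 mice bearing ip ascitic L1210 inoculum got nine daily ip doses in a Klucel suspension, starting 24 h after tumor inoculation. Toxicity was scored as toxicity-day survivors out of the group, recorded on the fifth day. Animal weight difference (T − C) was also tabulated.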

L1210 [24] = test: Antileukemic activity against mouse L1210 cells allografted in female BDF1 mouse assessed as host mean survival time at 25 mg/kg, ip administered daily for 9 days as Klucel suspension starting 24 hrs after tumor inoculation relative to control; assay type: functional; details: route intraperitoneal; outline: as §1
L1210 [25] = test: Antileukemic activity against mouse L1210 cells allografted in female BDF1 mouse assessed as host mean survival time at 50 mg/kg, ip administered daily for 9 days as Klucel suspension starting 24 hrs after tumor inoculation relative to control; assay type: functional; details: route intraperitoneal; outline: as §1
P388 [26] = test: Antitumor activity against mouse P388 cells allografted in male CDF1 mouse assessed as change in body weight at 50 mg/kg, ip administered daily for 9 days as Klucel suspension starting 24 hrs after tumor inoculation; assay type: functional; details: route intraperitoneal; outline: as §6
L1210 [27] = test: Antileukemic activity against mouse L1210 cells allografted in male CDF1 mouse assessed as change in body weight at 100 mg/kg, ip administered daily for 9 days as Klucel suspension starting 24 hrs after tumor inoculation; assay type: functional; details: route intraperitoneal; outline: as §2

In the case of `CNC(=O)OCc1c(COC(=O)NC)c(-c2ccc(Cl)c(Cl)c2)n2c1CCC2`, the T/C (L1210 [1]) is reported as 74%, the Activity (L1210 [2]) is reported as -3 g and the Activity (Mus musculus [3]) is reported as “Non-toxic”. For the same molecule, the Activity (L1210 [4]) was -1.5 g, the T/C (P388 [5]) was 155% and the Activity (Mus musculus [6]) was “Non-toxic”. For the same molecule, the Activity (Mus musculus [7]) was “Non-toxic”, the Activity (Mus musculus [8]) was “Non-toxic” and the T/C (P388 [9]) was 153%. The Activity (L1210 [10]) was -4.8 g, the Activity (Mus musculus [11]) was “Non-toxic” and the T/C (P388 [12]) was 160%. For the same molecule, the T/C (L1210 [13]) was 63%, the Activity (Mus musculus [14]) was “Non-toxic” and the Activity (Mus musculus [15]) was “Non-toxic”. The T/C (L1210 [16]) was 106%, the Activity (L1210 [17]) was -1.3 g and the Activity (P388 [18]) was -1.9 g. The Activity (P388 [19]) was 1.6 g, the Activity (P388 [20]) was -0.4 g and the EC50 [21] was greater than 2.7 µg/mL. The T/C (P388 [22]) was 188%, the Activity (Mus musculus [23]) was “Non-toxic” and the T/C (L1210 [24]) was 109%. For the same molecule, the T/C (L1210 [25]) was 124%, the Activity (P388 [26]) was -2.5 g and the Activity (L1210 [27]) was -4.3 g.
